Measured values collected from several papers.
Lines come from different studies, so protocols differ.
SLC6A3: Sodium-dependent dopamine transporter (SLC6A3, Homo sapiens, UniProt Q01959)
PDE10A: cAMP and cAMP-inhibited cGMP 3',5'-cyclic phosphodiesterase 10A (PDE10A, Homo sapiens, UniProt Q9Y233)

C#Cc1cc(-c2cc(Nc3nc(N[C@@H](C)c4ccc(F)cn4)ncc3Cl)n[nH]2)ccc1C=O gave an inhibition of 73.3% (Activated CDC42 kinase 1 (TNK2, Homo sapiens, UniProt Q07912); enzyme activity; inhibitor; 0.2 µM).
Cc1cc(F)cc2c(CCC(=O)N[C@@H]3C(=O)NC[C@H]3O)c(-c3ccc(F)cc3)[nH]c12 gave an inhibition of 17% (SLC6A3; cell-free assay; 10 µM).
COc1ccc2c(Cc3cccc(-c4ccccc4)c3)ncnc2c1 gave an inhibition of 22% (PDE10A; enzyme activity; inhibitor; FP; 0.1 µM).
For CCOC(=O)[C@@]12C[C@@H]1[C@@H](n1cnc3c(NCCCCCc4ccccc4)nc(I)nc31)[C@H](O)[C@@H]2O, the inhibition was 85% (SLC6A3; ligand displacement; radioligand; 10 µM).
CCN1/C(=C/C(C)=O)Sc2ccc(F)cc21 has an inhibition of 0% (D(3) dopamine receptor (DRD3, Homo sapiens, UniProt P35462); ligand displacement; radioligand; 10 µM).
The inhibition of Cc1cc(O)c(-c2ccc([C@@H](C)CN(C)C)cc2)c2c1[nH]c(=O)c1sccc12 is reported as -4.58% (Ephrin type-B receptor 4 (EPHB4, Homo sapiens, UniProt P54760); cell-free assay; inhibitor; 0.1 µM).
For COc1ccc(-c2cccc(Cc3ncnc4cc(OC)c(OC)cc34)c2)cc1OC, the inhibition was 85% (PDE10A; enzyme activity; inhibitor; FP; 0.1 µM).
CCOC(=O)[C@@]12C[C@@H]1[C@@H](n1cnc3c(NCc4cccc(Cl)c4)nc(C#Cc4ccc(Cl)s4)nc31)[C@H](O)[C@@H]2O has an inhibition of 75% (SLC6A3; ligand displacement; radioligand; 10 µM).
With COc1ccc2c(Cc3cccc(-c4ccccc4)c3)nccc2c1 the inhibition was 3% (PDE10A; enzyme activity; inhibitor; FP; 0.1 µM).
CCOC(=O)[C@@]12C[C@@H]1[C@@H](n1cnc3c(NCCCCc4ccccc4)nc(I)nc31)[C@H](O)[C@@H]2O gave an inhibition of 19% (SLC6A3; ligand displacement; radioligand; 10 µM).
COc1ccc2c(Cc3cccc(-c4ccccc4)c3)ccnc2c1 has an inhibition of 22% (PDE10A; enzyme activity; inhibitor; FP; 0.1 µM).
The inhibition of O[C@@H]1[C@H](O)[C@@H]2C[C@@H]2[C@H]1n1cnc2c(NCCC3CC3)nc(I)nc21 is reported as 9% (SLC6A3; ligand displacement; radioligand; 10 µM).
NC/C(=C\F)COc1cccc(Cn2c(=S)[nH]c(=O)c3[nH]cnc32)c1 gave an inhibition of less than 50% (SLC6A3; ligand displacement; radioligand; 10 µM).
The inhibition of CC(C)C[C@H](NC(=O)[C@@H](NC(=O)[C@@H](NC(=O)[C@@H]1CCCN1C(=O)[C@@H](N)CCC(=O)O)C(C)C)[C@@H](C)O)C(=O)N[C@H](C(=O)O)[C@@H](C)O is reported as 47.2% (Angiotensin-converting enzyme (ACE, Homo sapiens, UniProt P12821); enzyme activity; inhibitor; 1.4 mM).
The inhibition of c1ccc(-c2cccc(Cc3nccc4ccccc34)c2)cc1 is reported as 0% (PDE10A; enzyme activity; inhibitor; FP; 0.1 µM).
N#CC[C@@]12C[C@@H]1[C@@H](n1cnc3c(NCCCCCc4ccccc4)nc(C#Cc4ccc(Cl)s4)nc31)[C@H](O)[C@@H]2O gave an inhibition of 7% (SLC6A3; ligand displacement; radioligand; 10 µM).
COc1ccc2c(Cc3ccc(OC)c(OC)c3)ncnc2c1 gave an inhibition of 22% (PDE10A; enzyme activity; inhibitor; FP; 0.1 µM).
For O[C@@H]1[C@H](O)[C@@H]2C[C@@H]2[C@H]1n1cnc2c(NCCC3CC3)ncnc21, the inhibition was 50% (SLC6A3; transporter uptake; inhibitor; radiometric; HEK293; 20 nM).
